The target of assay [1] is T1, Aldo-keto reductase family 1 member C2 (Homo sapiens, UniProt P52895).
T1 sequence (P52895 whole entry): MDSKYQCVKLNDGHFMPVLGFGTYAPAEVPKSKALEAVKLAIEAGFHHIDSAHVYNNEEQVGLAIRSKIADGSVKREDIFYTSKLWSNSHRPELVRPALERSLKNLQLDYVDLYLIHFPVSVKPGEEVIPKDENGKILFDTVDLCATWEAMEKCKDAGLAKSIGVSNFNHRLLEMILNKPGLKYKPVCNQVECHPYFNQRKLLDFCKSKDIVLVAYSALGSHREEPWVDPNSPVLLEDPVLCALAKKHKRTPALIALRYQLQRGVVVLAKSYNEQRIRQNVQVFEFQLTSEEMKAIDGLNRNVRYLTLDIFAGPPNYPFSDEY
Nature of the assay: Inhibition of recombinant AKR1C2 assessed as NADP+ dependent oxidation of S-tetralol by fluorescence assay. Summed up:
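Homogeneous recombinant enzyme; continuous oxidation of S-tetralol (at each isoform's KM) with 200 μM NADP+ in 100 mM phosphate pH 7.0, 4% DMSO, 37 °C. Initial velocities compared with solvent control; quadruplicate points over a range of inhibitor concentrations; IC50 from curve fit.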

Assay [2] deals with T2, Aldo-keto reductase family 1 member C3 (Homo sapiens, UniProt P42330).
T2 sequence (P42330 whole entry): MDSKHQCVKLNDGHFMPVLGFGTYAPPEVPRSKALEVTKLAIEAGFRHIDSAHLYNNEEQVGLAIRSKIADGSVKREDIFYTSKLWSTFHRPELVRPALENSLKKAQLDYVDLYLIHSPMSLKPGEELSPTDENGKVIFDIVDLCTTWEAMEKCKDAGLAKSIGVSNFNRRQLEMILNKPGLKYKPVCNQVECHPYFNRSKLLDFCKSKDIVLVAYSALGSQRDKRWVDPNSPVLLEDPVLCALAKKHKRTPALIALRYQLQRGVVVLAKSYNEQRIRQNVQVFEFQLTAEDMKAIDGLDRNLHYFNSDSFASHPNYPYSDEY
Nature of the assay: Inhibition of recombinant AKR1C3 assessed as NADP+ dependent oxidation of S-tetralol by fluorescence assay.

Some results are limits rather than exact numbers.

On to `COc1ccc(Nc2ccc(C(C)=O)cc2C(=O)O)c([N+](=O)[O-])c1`, for which the IC50 in assay [1] was found to be 3930 nM; in assay [2] it was 260 nM.
As to `COc1ccc(C(=O)O)c(Nc2ccc(C(=O)O)cc2)c1`, the figures for the IC50 in assay [1] and in assay [2] were 980 nM and 690 nM, respectively.
For `CC(=O)c1ccccc1Nc1cccc(C(=O)O)c1`, the IC50 in assay [1] was 32600 nM; in assay [2], 960 nM.
Taken in the same sequence, the figures for `COc1ccc(C(=O)O)c(Nc2ccc([N+](=O)[O-])cc2)c1` were 190 nM and 500 nM.
In the case of `COc1cccc(Nc2ccc(C(=O)O)cc2)c1`, the IC50 in assay [1] is 84400 nM; in assay [2] it was 2650 nM.
Taken in the same sequence, the figures for `CC(=O)c1ccc(Nc2cc(C(=O)O)cc(C(=O)O)c2)c(C(=O)O)c1` were 31600 nM and 610 nM.
The matching figures for `O=C(O)c1cccc(Nc2ccccc2[N+](=O)[O-])c1`: 4770 nM and 150 nM.
For `COc1ccc(C(=O)O)c(Nc2cccc(C(=O)O)c2)c1`, the figures for the IC50 in assay [1] and in assay [2] were 8380 nM and 1450 nM, respectively.
The matching figures for `O=C(O)c1ccc(Nc2ccc(C(=O)O)cc2)cc1`: 6300 nM and 2370 nM.
For `CC(=O)c1ccc(Nc2ccc(C(=O)O)cc2)c(C(=O)O)c1`, the IC50 amounted to 18900 nM in assay [1] and 1550 nM in assay [2].
`CC(=O)c1ccc(Nc2cccc(C)c2)c(C(=O)O)c1`: the results for the IC50 in assay [1] and in assay [2] were 2840 nM and 1940 nM, respectively.
The matching figures for `COc1ccc(C(=O)O)c(Nc2cccc([N+](=O)[O-])c2)c1`: 190 nM and 80 nM.
As to `CC(=O)c1ccc(Nc2ccccc2[N+](=O)[O-])c(C(=O)O)c1`, the figures for the IC50 in assay [1] and in assay [2] were 3970 nM and 1110 nM, respectively.
The matching figures for `CC(=O)c1ccc(Nc2ccc([N+](=O)[O-])cc2)c(C(=O)O)c1`: 1330 nM and 1170 nM.
Taken in the same sequence, the figures for `CC(=O)c1cccc(Nc2cccc(C(=O)O)c2)c1` were 36600 nM and 560 nM.
For the compound `Cc1cccc(Nc2ccc(C(=O)O)cc2)c1`, the IC50 came out at 21500 nM in assay [1] and 1670 nM in assay [2].
Take `COc1ccccc1Nc1ccc(C(C)=O)cc1C(=O)O`: the IC50 in assay [1] came to 8970 nM; in assay [2], 3060 nM.
`CC(=O)c1ccc(Nc2cc(C)cc(C)c2)c(C(=O)O)c1`: the IC50 in assay [1] came to 10600 nM; in assay [2] it was 1820 nM.
As for `COc1ccc(C(=O)O)c(Nc2cccc(C(F)(F)F)c2)c1`, the IC50 in assay [1] amounted to 220 nM; in assay [2] it was 60 nM.
Turning to `O=C(O)c1cccc(Nc2cccc(C(F)(F)F)c2)c1`, the IC50 in assay [1] turned out to be 16000 nM; in assay [2], 320 nM.
Regarding `Cc1ccc(Nc2ccccc2C(=O)O)cc1`, the results for the IC50 in assay [1] and in assay [2] were 1460 nM and 360 nM, respectively.
As to `O=C(O)c1cccc(Nc2cccc([N+](=O)[O-])c2)c1`, the IC50 in assay [1] came out at 19300 nM; in assay [2], 290 nM.
For `COc1cc(Nc2ccc(C(C)=O)cc2C(=O)O)cc(OC)c1`, the IC50 stood at 26800 nM in assay [1] and 900 nM in assay [2].
On to `O=C(O)c1ccccc1Nc1cccc([N+](=O)[O-])c1`, for which the values for the IC50 in assay [1] and in assay [2] were 510 nM and 40 nM, respectively.
Regarding `COc1ccccc1Nc1cccc(C(=O)O)c1`, the IC50 in assay [1] is 26600 nM; in assay [2], 1650 nM.
For the compound `O=C(O)c1cccc(Nc2ccc([N+](=O)[O-])cc2OC(F)(F)F)c1`, the concentration for half-maximal inhibition (IC50) is 1780 nM in assay [1] and 40 nM in assay [2].
Consider `O=C(O)c1ccccc1Nc1cccc(Cl)c1`, for which the 50% inhibitory concentration (IC50) in assay [1] and in assay [2] was 150 nM each time.
As to `CC(=O)c1ccc(Nc2ccc(C(F)(F)F)cc2)c(C(=O)O)c1`, the IC50 was found to be 2730 nM in assay [1] and 140 nM in assay [2].
Take `O=C(O)c1ccc(Nc2ccc(Cl)cc2)cc1`: the half-inhibitory concentration (IC50) was 20000 nM in assay [1] and 1050 nM in assay [2].
`CC(C)(C)c1ccc(Nc2ccccc2C(=O)O)cc1`: the IC50 was found to be 1070 nM in assay [1] and 40 nM in assay [2].
Taken in the same sequence, the figures for `COc1ccc(Nc2ccc(C(=O)O)cc2)cc1` were 22900 nM and 2210 nM.
Take `COc1ccc(C(=O)O)c(Nc2ccc(Cl)cc2)c1`: the IC50 in assay [1] was 290 nM; in assay [2], 220 nM.
Taken in the same sequence, the figures for `CC(=O)c1ccc(Nc2ccccc2C(=O)O)cc1` were 400 nM and 130 nM.
`CC(=O)c1ccc(Nc2ccc(Cl)cc2)c(C(=O)O)c1`: the IC50 in assay [1] was 2230 nM; in assay [2], 600 nM.
The matching figures for `CC(=O)c1ccc(Nc2ccc(C(C)=O)cc2C(=O)O)cc1`: 18700 nM and 470 nM.
Taken in the same sequence, the figures for `COc1ccc(Nc2ccccc2C(=O)O)c([N+](=O)[O-])c1` were 920 nM and 30 nM.
As to `COc1cc(Nc2cccc(C(=O)O)c2)cc(OC)c1`, the IC50 in assay [1] is 56200 nM; in assay [2] it was 360 nM.
Taken in the same sequence, the figures for `COc1ccc(Nc2ccc(C(C)=O)cc2C(=O)O)cc1` were 910 nM and 610 nM.
Turning to `O=C(O)c1cccc(Nc2cc(C(F)(F)F)cc(C(F)(F)F)c2)c1`, the IC50 in assay [1] worked out at 19200 nM; in assay [2], 250 nM.
Regarding `CC(=O)c1ccc(Nc2ccc(Br)cc2)c(C(=O)O)c1`, the values for the concentration for half-maximal inhibition (IC50) in assay [1] and in assay [2] were 490 nM and 250 nM, respectively.
`CC(=O)c1ccc(Nc2ccc(C)cc2)c(C(=O)O)c1`: the IC50 in assay [1] amounted to 8230 nM; in assay [2], 1650 nM.
With `COc1ccc(Nc2ccc(C(=O)O)cc2)c([N+](=O)[O-])c1`, the results for the IC50 in assay [1] and in assay [2] were 59200 nM and 2060 nM, respectively.
With `O=C(O)c1ccccc1Nc1ccc([N+](=O)[O-])cc1`, the IC50 in assay [1] was found to be 280 nM; in assay [2], 160 nM.
Regarding `O=C(O)c1cccc(Nc2ccccc2C(F)(F)F)c1`, the IC50 in assay [1] came out at 15100 nM; in assay [2], 560 nM.
Consider `COc1ccc(C(=O)O)c(Nc2ccc(C(C)=O)cc2)c1`, for which the IC50 in assay [1] came out at 270 nM; in assay [2], 500 nM.
Taken in the same sequence, the figures for `CC(=O)c1ccc(Nc2cccc([N+](=O)[O-])c2)c(C(=O)O)c1` were 3170 nM and 980 nM.
On to `CC(=O)c1ccc(Nc2cccc(Cl)c2)c(C(=O)O)c1`, for which the IC50 stood at 2550 nM in assay [1] and 1160 nM in assay [2].
Turning to `COc1ccccc1Nc1ccc(C(=O)O)cc1`, the IC50 in assay [1] is 29300 nM; in assay [2] it was 3390 nM.
As to `CC(=O)c1ccc(Nc2cccc(C(F)(F)F)c2)c(C(=O)O)c1`, the half-maximal inhibitory concentration (IC50) in assay [1] was determined as 2670 nM; in assay [2], 730 nM.
As for `COc1ccc(C(=O)O)c(Nc2ccc(C)cc2)c1`, the figures for the half-maximal inhibitory concentration (IC50) in assay [1] and in assay [2] were 1110 nM and 800 nM, respectively.
As to `COc1ccccc1Nc1ccccc1C(=O)O`, the IC50 was 1280 nM in assay [1] and 2220 nM in assay [2].
For `O=C(O)c1ccc(Nc2ccc([N+](=O)[O-])cc2)cc1`, the results for the IC50 in assay [1] and in assay [2] were 11100 nM and 1320 nM, respectively.
For `CC(=O)c1cccc(Nc2ccccc2C(=O)O)c1`, the figures for the IC50 in assay [1] and in assay [2] were 1550 nM and 140 nM, respectively.
With `CC(=O)c1ccc(Nc2ccc(C(C)(C)C)cc2)c(C(=O)O)c1`, the IC50 in assay [1] was determined as 7050 nM; in assay [2] it was 280 nM.
Consider `O=C(O)c1ccccc1Nc1ccc(Cl)cc1`, for which the values for the IC50 in assay [1] and in assay [2] were 410 nM and 70 nM, respectively.
`Cc1cccc(Nc2cccc(C(=O)O)c2)c1`: the IC50 came to 22900 nM in assay [1] and 1880 nM in assay [2].
With `CC(C)(C)c1ccc(Nc2ccc(C(=O)O)cc2)cc1`, the IC50 in assay [1] worked out at 10300 nM; in assay [2] it was 930 nM.
For `CC(=O)c1ccc(Nc2ccccc2C(F)(F)F)c(C(=O)O)c1`, the IC50 in assay [1] came out at 2070 nM; in assay [2] it was 1350 nM.
Taken in the same sequence, the figures for `O=C(O)c1ccc(Nc2cccc(C(F)(F)F)c2)cc1` were 11100 nM and 500 nM.
As to `COc1ccc(C(=O)O)c(Nc2cccc(Cl)c2)c1`, the results for the IC50 in assay [1] and in assay [2] were 280 nM and 160 nM, respectively.
Turning to `COc1cc(Nc2cc(OC)ccc2C(=O)O)cc(OC)c1`, the IC50 in assay [1] was determined as 6780 nM; in assay [2], 2220 nM.
With `COc1ccc(C(=O)O)c(Nc2cccc(C)c2)c1`, the IC50 was 870 nM in assay [1] and 640 nM in assay [2].
For the compound `O=C(O)c1cccc(Nc2cccc(C(=O)O)c2)c1`, the IC50 is > 100000 nM in assay [1] and 3570 nM in assay [2].
With `O=C(O)c1ccc(Nc2ccc(Br)cc2)cc1`, the IC50 in assay [1] was > 30000 nM; in assay [2] it was 1180 nM.
Consider `COc1cccc(Nc2ccc(C(C)=O)cc2C(=O)O)c1`, for which the IC50 in assay [1] was 3580 nM; in assay [2], 2260 nM.
In the case of `CC(=O)c1ccc(Nc2ccc(C(=O)O)cc2)cc1`, the IC50 in assay [1] was 24500 nM; in assay [2] it was 2500 nM.
`Cc1cc(C)cc(Nc2ccc(C(=O)O)cc2)c1`: the IC50 came out at 49300 nM in assay [1] and 870 nM in assay [2].
With `O=C(O)c1cccc(Nc2ccccc2C(=O)O)c1`, the results for the IC50 in assay [1] and in assay [2] were 4160 nM and 980 nM, respectively.
Taken in the same sequence, the figures for `O=C(O)c1cccc(Nc2cc(C(=O)O)cc(C(=O)O)c2)c1` were > 100000 nM and > 30000 nM.

Values taken from ChEMBL document CHEMBL2040753, “Development of potent and selective inhibitors of aldo-keto reductase 1C3 (type 5 17β-hydroxysteroid dehydrogenase) based on N-phenyl-aminobenzoates and their structure-activity relationships” (J Med Chem, 2012).
